Measurements reported in ChEMBL document CHEMBL4396949, “Anti-cancer potential of novel glycosylated 1,4-substituted triazolylchalcone derivatives” (Bioorg Med Chem Lett, 2019).
Calls of active or inactive are those of the source. The rule behind the calls is not given here.

Tests used:
MDA-MB-468 [1] = test: Antiproliferative activity against human MDA-MB-468 cells incubated for 24 hrs by MTT assay; type: functional; conditions: MDA-MB-468, 24 h, read-out: LD50 (the source's name)
Summary of the method: (§1)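 Cells exposed to compounds at […]; viability read by MTT assay. LD50 derived from concentration-response. MDA-MB-468: triple-negative (ER-, PR-, HER2-) breast cancer. MCF-7: ER+, PR+, HER2- breast cancer. WI-38: non-cancerous lung fibroblasts. Selectivity index taken as WI-38 LD50 divided by cancer-cell LD50.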

MCF7 [2] = test: Antiproliferative activity against human MCF7 cells incubated for 24 hrs by MTT assay; type: functional; conditions: MCF7, 24 h, read-out: LD50 (the source's name); summary of the method: as §1
[3] = Antiproliferative activity against human WI38 cells incubated for 24 hrs by MTT assay; type: cell-based, WI-38; conditions: read-out: LD50; summary of the method: as §1
[4] = Selectivity index, ratio of LD50 for human WI38 cells to LD50 for human MDA-MB-468 cells; type: toxicity; conditions: WI38 cells and MDA-MB-468 cells, read-out: Selectivity Index
Summary of the method: (§2)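 MTT cytotoxicity after exposure to […] in MDA-MB-468, MCF-7 and WI-38 fibroblasts; LD50 determined per line; selectivity index calculated as WI-38 LD50 divided by cancer-cell LD50.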

[5] = Selectivity index, ratio of LD50 for human WI38 cells to LD50 for human MCF7 cells; type: toxicity; conditions: WI38 cells and MCF7 cells, read-out: Selectivity Index; summary of the method: as §2
MDA-MB-468 [6] = test: Induction of apoptosis in human MDA-MB-468 cells assessed as increase in apoptotic cells incubated for 24 hrs by annexin V-FITC and PI staining based flow cytometric analysis; type: functional, cell-based
Summary of the method: (§3)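 Cells treated at 0, 20, 40 and 60 µM for 24 h, stained with Annexin V-FITC/PI and analysed by flow cytometry; apoptotic cell percentage quantified from dot plots.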

MCF7 [7] = test: Induction of apoptosis in human MCF7 cells assessed as increase in apoptotic cells incubated for 24 hrs by annexin V-FITC and PI staining based flow cytometric analysis; type: functional, cell-based; summary of the method: as §3
MDA-MB-468 [8] = test: Induction of apoptosis in human MDA-MB-468 cells assessed as increase in apoptotic cells at 60 uM incubated for 24 hrs by annexin V-FITC and PI staining based flow cytometric analysis relative to control; type: functional; summary of the method: as §3
MCF7 [9] = test: Induction of apoptosis in human MCF7 cells assessed as increase in apoptotic cells at 60 uM incubated for 24 hrs by annexin V-FITC and PI staining based flow cytometric analysis relative to control; type: functional; summary of the method: as §3
WI-38 = test: Induction of apoptosis in human WI38 cells at 20 to 60 uM incubated for 24 hrs by annexin V-FITC and PI staining based flow cytometric analysis; type: cell-based; conditions: wi-38, 24 h; summary of the method: as §3
MDA-MB-468 [10] = test: Induction of ROS production in human MDA-MB-468 cells assessed as increase in green intensity incubated for 12 hrs by DCFDA staining based microscopic analysis; type: functional, cell-based
Summary of the method: (§4)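 Cells exposed to 0, 20, 40 and 60 µM for 12 h, then loaded with DCFDA (100 µM) for 30 min; green fluorescence assessed by microscopy with image quantitation, plus spectrophotometric fluorescence intensity; H2O2 positive control.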

MCF7 [11] = test: Induction of ROS production in human MCF7 cells assessed as increase in green intensity incubated for 12 hrs by DCFDA staining based microscopic analysis; type: functional, cell-based; summary of the method: as §4
MDA-MB-468 [12] = test: Disruption of mitochondrial membrane potential in human MDA-MB-468 cells assessed as shift of fluorescence from red to green by JC1 staining based fluorescent microscopic method; type: functional, cell-based
Summary of the method: (§5)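 JC-1 staining with fluorescence imaging; mitochondrial permeability transition read as a red-to-green shift (fall in red/green ratio), quantified from images; H2O2 as positive control.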

MCF7 [13] = test: Disruption of mitochondrial membrane potential in human MCF7 cells assessed as shift of fluorescence from red to green by JC1 staining based fluorescent microscopic method; type: functional, cell-based; summary of the method: as §5
MDA-MB-468 [14] = test: Induction of mitochondrial ROS production in human MDA-MB-468 cells at 40 to 60 uM incubated for 24 hrs by MitoSox red dye based fluorescence microscopic method; type: functional, cell-based
Summary of the method: (§6)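 MitoSOX Red, a live-cell mitochondria-targeted superoxide probe, after exposure to 40 and 60 µM; read by fluorescence microscopy and spectrophotometric fluorescence intensity; H2O2 positive control.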

MCF7 [15] = test: Induction of mitochondrial ROS production in human MCF7 cells at 40 to 60 uM incubated for 24 hrs by MitoSox red dye based fluorescence microscopic method; type: functional, cell-based; summary of the method: as §6
MDA-MB-468 [16] = test: Induction of cell cycle arrest in human MDA-MB-468 cells assessed as increase in accumulation at sub G1 phase at 60 uM by PI staining based FACS analysis relative to control; type: functional
Summary of the method: (§7)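 Cells exposed to 20, 40 and 60 µM; cell cycle distribution by FACS, with sub-G1 population quantified as a measure of apoptosis.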

MCF7 [17] = test: Induction of cell cycle arrest in human MCF7 cells assessed as increase in accumulation at sub G1 phase at 60 uM by PI staining based FACS analysis relative to control; type: functional; summary of the method: as §7
MDA-MB-468 [18] = test: Induction of DNA fragmentation in human MDA-MB-468 cells assessed as formation of polynuclear fragmentation at 40 to 60 uM incubated for 12 hrs by DAPI staining based fluorescence microscopic method; type: functional, cell-based
Summary of the method: (§8)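 Nuclear morphology by DAPI staining and fluorescence microscopy; apoptotic (fragmented, polynuclear) nuclei counted and expressed as percent apoptotic cells versus untreated control; H2O2 positive control.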

MCF7 [19] = test: Induction of DNA fragmentation in human MCF7 cells assessed as formation of polynuclear fragmentation at 40 to 60 uM incubated for 12 hrs by DAPI staining based fluorescence microscopic method; type: functional, cell-based; summary of the method: as §8
MDA-MB-468 [20] = test: Induction of DNA fragmentation in human MDA-MB-468 cells assessed as apoptotic cells at 40 to 60 uM incubated for 12 hrs by DAPI staining based fluorescence microscopic method; type: functional, cell-based; summary of the method: as §8
MCF7 [21] = test: Induction of DNA fragmentation in human MCF7 cells assessed as apoptotic cells at 40 to 60 uM incubated for 12 hrs by DAPI staining based fluorescence microscopic method; type: functional, cell-based; summary of the method: as §8
MDA-MB-468 [22] = test: Induction of DNA fragmentation in human MDA-MB-468 cells assessed as apoptotic cells at 60 uM incubated for 12 hrs by DAPI staining based fluorescence microscopic method relative to control; type: functional; summary of the method: as §8
MCF7 [23] = test: Induction of DNA fragmentation in human MCF7 cells assessed as apoptotic cells at 60 uM incubated for 12 hrs by DAPI staining based fluorescence microscopic method relative to control; type: functional; summary of the method: as §8
MDA-MB-468 [24] = test: Induction of apoptosis in human MDA-MB-468 cells assessed as increase in bax protein expression at 40 to 60 uM by Western blot analysis; type: functional, cell-based
MDA-MB-468 [25] = test: Induction of apoptosis in human MDA-MB-468 cells assessed as decrease in bcl2 protein expression at 40 to 60 uM by Western blot analysis; type: functional, cell-based
MDA-MB-468 [26] = test: Induction of apoptosis in human MDA-MB-468 cells assessed as increase in cleaved caspase-3 protein expression at 40 to 60 uM by Western blot analysis; type: functional, cell-based

CN(C)c1ccc(/C=C/C(=O)c2ccc(OCc3cn([C@@H]4O[C@H](CO)[C@@H](O)[C@H](O)[C@H]4O)nn3)cc2)cc1
CC50 (MDA-MB-468 [1]): 28 µM
CC50 (MCF7 [2]): 31 µM
CC50 at 24 h [3]: 59 µM
selectivity ratio [4]: 2.11
selectivity ratio [5]: 1.9
Activity (MDA-MB-468 [6]): Dose-dependent effect
Activity (MCF7 [7]): Dose-dependent effect
Activity (MDA-MB-468 [8]): 60%
Activity (MCF7 [9]): 63%
Activity (WI-38): Non-Toxic
Activity (MDA-MB-468 [10]): Dose-dependent effect
Activity (MCF7 [11]): Dose-dependent effect
Activity (MDA-MB-468 [12]): Dose-dependent effect
Activity (MCF7 [13]): Dose-dependent effect
Activity (MDA-MB-468 [14]): Active
Activity (MCF7 [15]): Active
Activity (MDA-MB-468 [16]): 62%
Activity (MCF7 [17]): 67%
Activity (MDA-MB-468 [18]): Active
Activity (MCF7 [19]): Active
Activity (MDA-MB-468 [20]): Active
Activity (MCF7 [21]): Active
Activity (MDA-MB-468 [22]): 72%
Activity (MCF7 [23]): 78%
Activity (MDA-MB-468 [24]): Active
Activity (MDA-MB-468 [25]): Active
Activity (MDA-MB-468 [26]): Active
